Experimental data: ChEMBL document CHEMBL1150775, “Synthesis and evaluation of estrogen agonism of diaryl 4,5-dihydroisoxazoles, 3-hydroxyketones, 3-methoxyketones, and 1,3-diketones: a compound set forming a 4D molecular library” (J Med Chem, 2008)
Values joined by “and” are separate entries in the source; they are usually repeats but may differ in a detail not shown here. Identical values can stand only once.

What was measured:
Assay type in all cases: cell-based
[1] = target: T1, Estrogen receptor (Homo sapiens) (UniProt P03372); assay: Activation of human estrogen receptor alpha expressed in HEK293 cells at 10 uM beta-galactosidase reporter gene assay relative to control
T1 sequence (whole entry): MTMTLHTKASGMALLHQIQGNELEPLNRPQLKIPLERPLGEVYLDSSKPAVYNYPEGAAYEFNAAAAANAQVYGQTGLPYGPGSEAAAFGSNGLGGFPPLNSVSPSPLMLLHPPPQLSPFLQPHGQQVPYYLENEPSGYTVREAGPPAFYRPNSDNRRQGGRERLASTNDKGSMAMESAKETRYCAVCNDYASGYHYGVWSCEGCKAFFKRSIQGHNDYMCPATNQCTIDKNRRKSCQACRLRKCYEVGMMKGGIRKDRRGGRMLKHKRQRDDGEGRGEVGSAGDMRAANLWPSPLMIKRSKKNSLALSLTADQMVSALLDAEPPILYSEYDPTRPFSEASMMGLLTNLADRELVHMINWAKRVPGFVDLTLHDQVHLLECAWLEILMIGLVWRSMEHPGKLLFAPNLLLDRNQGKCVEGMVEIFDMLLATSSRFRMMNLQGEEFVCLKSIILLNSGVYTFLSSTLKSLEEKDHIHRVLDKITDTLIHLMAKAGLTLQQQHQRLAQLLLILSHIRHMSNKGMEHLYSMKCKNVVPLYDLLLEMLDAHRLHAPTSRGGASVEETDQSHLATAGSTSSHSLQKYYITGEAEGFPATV
Method in brief: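 Luciferase reporter in transiently transfected HEK293 cells. Cells received 5 ng ERα or ERβ vector, ERE2-TATA luciferase reporter and pCMVβ by calcium phosphate for 4 h. Compound at 10 µM for 24 h in phenol-free medium with delipidated serum. β-Gal-normalized luciferase expressed as fold activation over vehicle (0.1% v/v). Means ± SEM of ≥3 transfections.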

[2] = target: T1, Estrogen receptor (Homo sapiens); assay: Activation of human estrogen receptor alpha expressed in HEK293 cells at 10 uM in presence of ICI-182780 beta-galactosidase reporter gene assay relative to control
Method in brief: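 Antagonism format: transfection as for the agonist assay (ERα or ERβ vector, ERE2-TATA-LUC, pCMVβ; 4 h). Medium then contained 10 µM compound plus 1000 nM ICI-182,780 or vehicle for 24 h. β-Gal-normalized luciferase given as fold activation relative to vehicle. Means ± SEM of ≥3 independent transfections.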

[3] = target: T1, Estrogen receptor (Homo sapiens); assay: Activation of human estrogen receptor alpha expressed in HEK293 cells at 10 uM by beta-galactosidase reporter gene assay relative to 3,17 beta-estradiol
Method in brief: (§1)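 HEK293 cells seeded a day ahead in phenol-free DMEM with 5% delipidated FBS. Calcium phosphate transfection for 4 h with 5 ng ERα or ERβ expression vector, 75 ng pERE2TATA-LUC reporter and 20 ng pCMVβ control. Test compound at 10 µM (vehicle 0.1% v/v) for 24 h. Luciferase normalized to β-galactosidase. Activity = 100% × (test − vehicle)/(10 nM E2 − vehicle). Mean of ≥3 independent transfections.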

[4] = target: Estrogen receptor beta (Homo sapiens) (UniProt Q92731); assay: Activation of human estrogen receptor beta expressed in HEK293 cells at 10 uM beta-galactosidase reporter gene assay relative to 3,17-beta-estradiol; method in brief: as §1
Estrogen receptor beta (Homo sapiens), sequence (Q92731 whole entry): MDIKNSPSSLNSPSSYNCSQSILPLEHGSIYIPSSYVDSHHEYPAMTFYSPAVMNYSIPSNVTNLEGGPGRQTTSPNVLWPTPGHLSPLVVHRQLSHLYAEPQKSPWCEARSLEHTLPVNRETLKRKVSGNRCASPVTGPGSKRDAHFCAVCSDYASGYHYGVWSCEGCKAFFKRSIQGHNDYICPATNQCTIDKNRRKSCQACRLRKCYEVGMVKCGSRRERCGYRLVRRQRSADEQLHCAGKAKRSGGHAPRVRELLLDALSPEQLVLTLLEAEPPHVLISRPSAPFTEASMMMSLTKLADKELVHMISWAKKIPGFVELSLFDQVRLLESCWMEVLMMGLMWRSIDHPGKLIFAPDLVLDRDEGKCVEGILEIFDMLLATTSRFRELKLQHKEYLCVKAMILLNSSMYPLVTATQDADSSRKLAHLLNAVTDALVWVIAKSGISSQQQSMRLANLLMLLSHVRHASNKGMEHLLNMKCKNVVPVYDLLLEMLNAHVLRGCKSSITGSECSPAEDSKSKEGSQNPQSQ

Compound: c1ccc(CCC2=NOC(CCc3ccccc3)C2)cc1 (single isomer, unassigned; 18b)
- Activity [1]: 126
- Activity [2]: 1
- Activity [3]: 43.9%
- Activity [4]: -0.4%

Compound: COc1ccc(CC2CC(CCc3ccccc3)=NO2)cc1 (single isomer, unassigned; 50b)
- Activity [3]: 16.1%
- Activity [4]: 13.2%

Compound: COc1ccccc1CC(=O)CC(Cc1ccc2ccccc2c1)OC (single isomer, unassigned; 66b)
- Activity [3]: 4.3%
- Activity [4]: -0.5%

Compound: Oc1ccc(CCC2=NOC(Cc3ccc(O)cc3)C2)cc1 (configuration not stated)
- Activity [3]: 81.4% and 76.2%
- Activity [4]: 4.1% and 12%

Compound: CS(C)=C(C(=O)CCc1ccccc1)C(=O)CCc1ccccc1
- Activity [3]: 1%
- Activity [4]: 0.3%

Compound: O=C(CCc1ccccc1)CC(O)Cc1ccc(F)cc1 (configuration not stated)
- Activity [3]: 30.1%
- Activity [4]: 5.7%

Compound: COc1ccccc1CC(=O)CC(Cc1cccc2ccccc12)OC (single isomer, unassigned; 63b)
- Activity [3]: 0.6%
- Activity [4]: -0.2%

Compound: Oc1ccc(CCC2=NOC(Cc3ccc(F)cc3)C2)cc1 (configuration not stated)
- Activity [3]: 5.7%
- Activity [4]: 4.4%

Compound: Oc1ccc(CC2CC(CCc3ccccc3)=NO2)cc1 (single isomer, unassigned; 69a)
- Activity [3]: 34.2%
- Activity [4]: 9.1%

Compound: COC(CC(=O)CCCc1ccccc1)Cc1ccccc1 (configuration not stated)
- Activity [3]: 24.5%
- Activity [4]: 30.4%

Compound: c1ccc(CCC2=NOC(c3ccccc3)C2)cc1 (single isomer, unassigned; 12a)
- Activity [3]: 16.4%
- Activity [4]: 9.8%

Compound: Fc1ccc(CC2CC(CCc3ccccc3)=NO2)cc1 (single isomer, unassigned)
- Activity [3]: 28.9%
- Activity [4]: 7.4%

Compound: COc1ccccc1CC(=O)CC(Cc1ccc2ccccc2c1)OC (single isomer, unassigned; 66a)
- Activity [3]: 3.5%
- Activity [4]: -0.5%

Compound: COC(CC(=O)CCc1ccccc1)Cc1cccc2ccccc12 (configuration not stated)
- Activity [3]: 35.5%
- Activity [4]: 2%

Compound: COC(CCc1ccccc1)CC(=O)CCCc1ccccc1 (configuration not stated)
- Activity [3]: 3.1%
- Activity [4]: -14.6%

Compound: COC(CC(=O)c1ccccc1)Cc1ccccc1 (configuration not stated)
- Activity [3]: 0.3%
- Activity [4]: 18.4%

Compound: Oc1cccc(CCC2=NOC(Cc3ccccc3)C2)c1 (configuration not stated)
- Activity [3]: 15.7%
- Activity [4]: -2.5%

Compound: O=C(CCCc1ccccc1)CC(O)c1ccccc1 (single isomer, unassigned; 24b)
- Activity [3]: 59.3%
- Activity [4]: 28.2%

Compound: Oc1ccccc1CCC1=NOC(Cc2ccc(F)cc2)C1 (single isomer, unassigned; 73a)
- Activity [3]: 82%
- Activity [4]: 3.4%

Compound: COc1ccccc1CC(=O)CC(Cc1cccc2ccccc12)OC (single isomer, unassigned; 63a)
- Activity [3]: 0%
- Activity [4]: 0%

Compound: c1ccc(CCC2=NOC(Cc3cccc4ccccc34)C2)cc1 (single isomer, unassigned; 52a)
- Activity [3]: 34.1%
- Activity [4]: 10.5%

Compound: COC(CC(=O)CCc1ccccc1)Cc1ccc(F)cc1 (configuration not stated)
- Activity [3]: 33.1%
- Activity [4]: 11.2%

Compound: c1ccc(CCC2=NOC(Cc3ccc4ccccc4c3)C2)cc1 (single isomer, unassigned; 53a)
- Activity [3]: 22.3%
- Activity [4]: 8.2%

Compound: O=C(CCc1ccccc1)CC(=O)Cc1ccccc1
- Activity [1]: 8.7
- Activity [2]: 1
- Activity [3]: 24.3%
- Activity [4]: 1.4%

Compound: Oc1ccccc1CCC1=NOC(Cc2ccc(F)cc2)C1 (single isomer, unassigned; 73b)
- Activity [3]: 11.1%
- Activity [4]: -2.4%

Compound: COC(CC(=O)Cc1ccccc1)Cc1ccccc1 (configuration not stated)
- Activity [3]: 1.4%
- Activity [4]: 0.3%

Compound: Fc1ccc(CC2CC(CCc3ccccc3)=NO2)cc1 (configuration not stated)
- Activity [3]: 99.2%
- Activity [4]: 11.2%

Compound: COC(CCc1ccccc1)CC(=O)Cc1ccccc1 (configuration not stated)
- Activity [3]: 12%
- Activity [4]: 0.2%

Compound: COc1ccc(CC2CC(CCc3ccccc3)=NO2)cc1 (single isomer, unassigned; 50a)
- Activity [3]: 0.8%
- Activity [4]: 10.6%

Compound: O=C(CCCc1ccccc1)CC(O)Cc1ccccc1 (configuration not stated)
- Activity [3]: 24.7%
- Activity [4]: 9.1%

Compound: COC(CC(=O)Cc1ccc(F)cc1)Cc1cccc2ccccc12 (single isomer, unassigned; 62a)
- Activity [3]: 0.2%
- Activity [4]: -0.6%

Compound: CS(C)=C(C(=O)CCCc1ccccc1)C(=O)c1ccccc1
- Activity [3]: -6%
- Activity [4]: 0%

Compound: COC(CC(=O)Cc1ccccc1)c1ccccc1 (configuration not stated)
- Activity [3]: 4.9%
- Activity [4]: -1.2%

Compound: O=C(Cc1ccccc1)CC(O)CCc1ccccc1 (configuration not stated)
- Activity [3]: 4.3%
- Activity [4]: 0.2%

Compound: O=C(CCCc1ccccc1)CC(=O)Cc1ccccc1
- Activity [3]: 27.7%
- Activity [4]: 4.2%

Compound: COC(CCc1ccccc1)CC(=O)c1ccccc1 (configuration not stated)
- Activity [3]: 38.1%
- Activity [4]: 25.8%

Compound: COc1ccc(CC(O)CC(=O)CCc2ccccc2)cc1 (single isomer, unassigned; 54b)
- Activity [3]: 1.3%
- Activity [4]: 1.2%

Compound: O=C(CCc1ccccc1)CC(O)c1ccccc1 (single isomer, unassigned; 23a)
- Activity [3]: 78.8%
- Activity [4]: 20.5%

Compound: O=C(CCc1ccccc1)CC(O)Cc1cccc2ccccc12 (configuration not stated)
- Activity [3]: 12.1%
- Activity [4]: 1.7%

Compound: Oc1ccc(CCC2=NOC(Cc3ccc(F)cc3)C2)cc1 (single isomer, unassigned)
- Activity [3]: 77.8%
- Activity [4]: 28.4%

Compound: c1ccc(CCC2=NOC(CCc3ccccc3)C2)cc1 (single isomer, unassigned; 18a)
- Activity [3]: 3.4%
- Activity [4]: 0.2%

Compound: c1ccc(CCC2=NOC(Cc3ccc4ccccc4c3)C2)cc1 (single isomer, unassigned; 53b)
- Activity [3]: 13%
- Activity [4]: 3.8%

Compound: Oc1ccc(CCC2=NOC(Cc3ccccc3)C2)cc1 (configuration not stated)
- Activity [3]: 171%
- Activity [4]: 143%

Compound: O=C(CCCc1ccccc1)CC(O)CCc1ccccc1 (configuration not stated)
- Activity [3]: 2.2%
- Activity [4]: -7.1%

Compound: c1ccc(CCC2=NOC(Cc3cccc4ccccc34)C2)cc1 (single isomer, unassigned; 52b)
- Activity [3]: 17.2%
- Activity [4]: 6.5%

Compound: c1ccc(CCC2=NOC(Cc3ccccc3)C2)cc1 (single isomer, unassigned)
- Activity [3]: 68.4%
- Activity [4]: 1.1%

Compound: O=C(Cc1ccccc1)CC(O)c1ccccc1 (configuration not stated)
- Activity [3]: 0.8%
- Activity [4]: 1.6%

Compound: CS(C)=C(C(=O)CCc1ccccc1)C(=O)Cc1ccccc1
- Activity [3]: 0.5%
- Activity [4]: -7.1%

Compound: O=C(Cc1ccccc1)CC(O)Cc1ccccc1 (configuration not stated)
- Activity [3]: 8.4%
- Activity [4]: 1.7%

Compound: O=C(CCCc1ccccc1)CC(O)c1ccccc1 (single isomer, unassigned; 24a)
- Activity [3]: 91.4%
- Activity [4]: 147%

Compound: COc1cc2ccccc2cc1CC(CC(=O)Cc1ccc2ccccc2c1)OC (configuration not stated)
- Activity [3]: 14.8%
- Activity [4]: 2%

Compound: O=C(CCc1ccccc1)CC(O)Cc1ccc2ccccc2c1 (single isomer, unassigned; 57b)
- Activity [3]: 20.1%
- Activity [4]: 20.1%

Compound: c1ccc(CC2=NOC(Cc3ccccc3)C2)cc1 (single isomer, unassigned; 14a)
- Activity [3]: -1.3%
- Activity [4]: -0.2%

Compound: CS(C)=C(C(=O)Cc1ccccc1)C(=O)Cc1ccccc1
- Activity [3]: 0.5%
- Activity [4]: -0.4%

Compound: c1ccc(CCC2=NOC(Cc3ccccc3)C2)cc1 (configuration not stated)
- Activity [3]: 38.2%
- Activity [4]: 1.3%

Compound: O=C(CCc1ccccc1)CC(O)c1ccccc1 (single isomer, unassigned; 23b)
- Activity [3]: 25.3%
- Activity [4]: 2.8%

Compound: Oc1ccccc1CCC1=NOC(Cc2ccccc2)C1 (configuration not stated)
- Activity [3]: 111%
- Activity [4]: 18.4%

Compound: Oc1cccc(CCC2=NOC(Cc3ccccc3)C2)c1 (single isomer, unassigned)
- Activity [3]: 19.2%
- Activity [4]: 6.7%

Compound: CS(C)=C(C(=O)CCc1ccccc1)C(=O)c1ccccc1
- Activity [3]: -2.5%
- Activity [4]: 3.3%

Compound: Oc1ccccc1CCC1=NOC(Cc2ccccc2)C1 (single isomer, unassigned)
- Activity [3]: 39.7%
- Activity [4]: 30.5%

Compound: O=C(CCc1ccccc1)CC(O)Cc1ccc2ccccc2c1 (single isomer, unassigned; 57a)
- Activity [3]: 12.4%
- Activity [4]: 6.4%

Compound: CS(C)=C(C(=O)CCCc1ccccc1)C(=O)CCc1ccccc1
- Activity [3]: 0.6%
- Activity [4]: -4.6%

Compound: COC(CC(=O)Cc1cccc2ccccc12)Cc1cccc2ccccc12 (single isomer, unassigned; 64b)
- Activity [1]: 26.1
- Activity [2]: 1.1
- Activity [3]: 23.9%
- Activity [4]: 0.4%
